Results taken from the EternaBench riboswitch data.

Test system: MS2 coat protein
Test: apparent Kd, MS2 coat protein; higher = weaker binding; RNA-MaP array; FMN 200 µM where present
Procedure, shortened: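 Designs were transcribed by stalled E. coli RNA polymerase on Illumina sequencing-chip clusters. They were titrated with SNAP-549-labelled MS2 coat protein from 0.7 or 1.5 nM, doubling to 3 µM, without and then with constant ligand. Buffer: 100 mM Tris-HCl pH 7.5, 80 mM KCl, 4 mM MgCl2, BSA, DTT, yeast tRNA, Tween-20. Green signal was normalised to red-channel RNA signal and control-cluster median Fmax. Apparent Kd is the median of filtered per-cluster binding-curve fits.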

[1] = designed as: ON switch for flavin mononucleotide, no ligand
[2] = ligand present: flavin mononucleotide, designed as: ON switch for flavin mononucleotide
[3] = designed as: OFF switch for flavin mononucleotide, no ligand
[4] = ligand present: flavin mononucleotide, designed as: OFF switch for flavin mononucleotide

Sequence	apparent Kd [1] [nM]	apparent Kd [2] [nM]	apparent Kd [3] [nM]	apparent Kd [4] [nM]
UGGAACAUGGGAGGAUAUGGGAUGAUAACAUGAGGAUCACCCAUGUUAAAGAUGCCGAGAGGCAACUAGAAGGCCCAUGUUCCU	368	60.5	–	–
AUAAACCUAGGAUAUACAUGAGGAUCACCCAUGUAAGGGCAAUGCCCAUGCUCCUCAUGUAGAAGGAGGAGCAG	–	–	21.8	25.5
AAUAACAGAGGAUAUACUGUUUUAUGUGUUUGUUGUUUUAAACAUGAGGAUCACCCAUGUAGAAGGCUGAAUAA	–	–	19.3	20.3
AUAAAUCAUGUAGGAUAUGCGUGGCGAAGCUAUGCAGAAGGACAUGAGGAUCACCCAUGUCUUUCUGUCUGCGUACAGACAGGA	–	–	23.9	115
AUUUGCCUAGGAUAUACUCGGGCCCGCUCAUACUCCAAUGGACAUGAGGAUCACCCAUGUAGAAGGAGGAACCA	–	–	16	20
GUCAGCUCGUCAGGAUAUACAUGAUAGAUCGAUUAAUUAAUUAAUUUAACAUGAGGAUCACCCAUGUAGAAGGGACGAGCUGAU	–	–	109	84.2
ACAUGAGGAUCACCCAUGUAUACAUAGGAUAUUGAGGAUCAGGGAUGUUUUACAGGAUAUGUCUACAAGAAGGAUGCAAGUACA	32.7	29.1	–	–
UUGGACGUCGUAGGAUAUGUAGGAUAGUCCUACAUGAGGAUCACCCAUGUUGACAUGGAAGAAGGACAGAAGGACGAUGUCCAU	553	35.4	–	–
UUGGACGUAGUAGGAUAUGUAGGAUAUUCCUACAUGAGGAUCACCCAUGUUGACAUGGAAGAAGGACAGAAGGACGAUGUCCAU	405	5.06	–	–
GCCAUCGCAUGAGGAUAUGCUCGGGUUUCCCGAGCAGAAGGCAUGUAAUAAGACAUGAGGAUCACCCAUGUAGUUAAGAUGGCA	7.48	5.3	–	–
AGUAGAUCAGGAUAUACGUGAAAGGUCAAAGUGUCCAAUCUACAUGAGGAUCACCCAUGUAGAAGGGAUCUACA	–	–	15.2	14.6
AGCUCCGCUCGAGGAUAUAGCUGCAUGUAGUGUCCUGAGGCACAUGAGGAUCACCCAUGUGUAGGCUAGAAGGCGACGGACAUU	–	–	43.3	152
CAGUACAGAGGAUAUACAUGAGGAUCACCCAUGUGUUUCAGCUAGGAGACUAGCGAGUGUAGAAGGCUGUACUG	–	–	37.4	360
UAUAUAUAGUAAGGAUAUGUAUAUACUUUAUAAACAGAAGGUACUGACAUGAGGAUCACCCAUGUUUUAGUGUGGGCAUGUAGA	–	–	75.9	102
GGAUAGGACAGAGGAUAUACCGAUAGGAGAUACUAUCGACUAGUCCUCACAUGAGGAUCACCCAUGUAGAAGGCUGUCCUAUCG	–	–	23.3	234
CGAUAAUAUAGUUAUCCGUAGCGAACAUGAGGAUCACCCAUGUAGGAUAUGUUACUAAACUAGUAACAGAAGGACAUGAGUCUU	–	–	28.5	178
GCUUCACAUGAGGAUCACCCAUGUCUUCGGAGUCGAGGAUAUGGUAACUGUAAACAGUUGCCAGAAGGCGAGGAGC	59.6	35.5	–	–
GAGUGGUGGAGAGGAUAUGCAUUGUUAUUCACUGUAGAAGGUUCUAACAUGAGGAUCACCCAUGUAGGACUAUUCCUGUGUUUU	13.5	11.1	–	–
UAGCUUGAUUCUCGUGUAUACAUGAGGAUCACCCAUGUGACGCAGGAUAUAGGCGUGUUAGUAGCCUAGAAGGGCGAGCAGCGU	–	–	153	235
GCGUGUCGUGUAGGAUAUGACACAGGAAACUGGUCAGAAGGACAUGAGGAUCACCCAUGUAAAAUGUUCAAGAAUAACGCAUGC	–	–	27.8	39.2
GCACUGGAUGUAGGAUAUCAGGACGAUAAGUCCUGAGAAGGACAUGAGGAUCACCCAUGUACCUCAAACCAGUGCUAUAAUAUA	–	–	15.1	30
UAGCAGUAGGGAGGAUAUGCGAAAGGAAGGCCCGCAGAAGGCCUUACAUGAGGAUCACCCAUGUAGGAUGCCUGGGUGGUGCCC	–	–	13.8	20.3
GGAAUACAUGAGGAUCACCCAUGUAAGGAUAUGCUGAUUAAAUUGGAUUAAUUAUGCAGCAGAAGGUACAAAAG	–	–	78.7	79.6
GAGUUAGAGGGAGGAUAUUGAGAUAGGACACUACGAGAAGGCUUAUAAUAGAUAAACAUGAGGAUCACCCAUGUCAUGUAAUGG	–	–	48.7	29.1

Sequence	apparent Kd [1] [nM]	apparent Kd [2] [nM]	apparent Kd [3] [nM]	apparent Kd [4] [nM]
UGUUCAUCAUCAGGAUAUUAACGUGGGCUACUUUAAGAAGGGAUAGUGGGAGAGGAUGUGAAACAUGAGGAUCACCCAUGUUGU	13.4	10.3	–	–
CAUUGACGACAAUUACAUGAGGAUCACCCAUGUUUUGGGAUGCAGGAUAUGUGGUAUAUUAAUUAACAGAAGGGCAAUAAUUUU	34.7	–	–	–
UUUUUAUUUGUAGGAUAUGGAGACAUGAGGAUCACCCAUGUAUGAUAAGCUAAAUUAUGCUGUGGCCAGAAGGAUAUUAUUUUU	43.9	49.7	–	–
CAGCUUUACGAGGAUAUGGAAGGAGUCAACUUGCCAGAAGGUGUAACAUGAGGAUCACCCAUGUGGCCCGUGAC	–	–	66.1	69.4
ACAUAAAUUCGAGGAUAUCGGUGAUAUAAUUUACGAGAAGGCGAUAAUUGUUAUAAACUUAUAGACAUGAGGAUCACCCAUGUA	32.1	31.9	–	–
GUCCAACAUGAGGAUCACCCAUGUGAGGAUAUGCGAAUUUCAUCAAAAGAUGAAAUUUGCAGAAGGCACAGGAC	–	–	20.2	32.8
AGAGAAUACUCAGGAUAUCUUAAUAGAAAGAAUAGAGAAGGGAGACAUGAGGAUCACCCAUGUGAAGUCUUGAGACUACAUGGU	–	–	291	442
AUACCACGAGGAUAUCGUCUAUAAUACAUGAGGAUCACCCAUGUUAUAUCUGUAAUGUUUCGAGAAGGCGUGUGUU	–	–	18.9	14.6
GUCGGAAACGACAAAAGUAUGGAUCCAGAAGGUAUGAAACAUGAGGAUCACCCAUGUCAAAGACAUGAGGAUAUGGAUCCAUAC	32.4	9.54	–	–
UUCUUGUGAGGAUAUCAGUAGUAAAUAAAUAAAAUUACUACUGAGAAGGCACAUGAGGAUCACCCAUGUUCCUU	–	–	14.6	32.9
GCCUCACAUGAGGAUCACCCAUGUCAGGAUAUAGGAGAUGGCAGAAAUCCUACCAUCGCUAGAAGGGACUGGCA	–	–	43.4	76.4
AAAAAGGCAGGAUAUACAUGAGGAUCACCCAUGUUUUAAAAAAAAAAAAAAAAAAAAAGUAGAAGGGCCAAAAA	–	–	55.4	45.1
GUGUACAGAGGAUAUGCUUGAAUCUAGCGAAGCUAGGUUCGACAUGAGGAUCACCCAUGUAGAAGGCUGUACAC	–	–	13.6	12.7
GAGUUACAUGAGGAUCACCCAUGUUGUUGUGGAUAAGGAUAUAUGGUAGGAAGAGGAAUGAUAGAAGGUAUUAGGG	46.2	40	–	–
UAAAUGUGAGGAUAUCAGGUGUGCUAGCGUACUGGUACAUCUGAGAAGGCACAUGAGGAUCACCCAUGUUCCUU	–	–	16.8	61.3
UGCUAGUCAGGAUAUACGAACAUGUCAAAAGACGUGAAGGGACAUGAGGAUCACCCAUGUAGAAGGGACUAGCC	–	–	33.2	162
GCGUGUAAUGUAGGAUAUGACACAGGAAACUGGUCAGAAGGACAUGAGGAUCACCCAUGUAAAAUGUUCAAGAAUAACACAUGC	–	–	22.9	37.8
AGACCAGUUCUAGGAUAUGUGUGACGUGAGUAAACAGAAGGAGAACAUGAGGAUCACCCAUGUGGGCCAAUCAUCCUCACGUGG	–	–	44.9	371
GCGUACUGAGGAUAUACAUGAGGAUCACCCAUGUUUCACAGCAUAUGUGAAGUUUUUUGUAGAAGGCAGUAUGC	–	–	29.6	163
UGAUAGGACAGAGGAUAUACGUAUAAAUAUCCUUACAUGAGGAUCACCCAUGUAGAAGGCUGUCCUAUCUAAGUCGGAAACGAC	–	–	5.96	10.3
AUAGGCCUAGGAUAUACAUGAGGAUCACCCAUGUUAAUACUUCAAUCAAGUUAAUAGUGUAGAAGGAGGAAUAA	–	–	27.6	32.4
UUAUUAUUUAUAGGAUAUUGAUGUUUGCUAGUACAAGAAGGAUAAACAUGAGGAUCACCCAUGUAGUUUAAGGUUAGUUUGUUU	38.1	39.4	–	–
UUGUUAUGUGUAGGAUAUGCAUAUUAUUAUUAUGCAGAAGGACAUGAGGAUCACCCAUGUGUAUUAUUAUUAUAUAUUAUAUAU	–	–	23.9	35.9
AAGUAUAAGGGCAUUAAACAUGAGGAUCACCCAUGUACAAUAGAGGAUAUGCAUUUUGGUUUAGAGUAGAAGGUUAGAGAAAAU	–	–	28.2	33.5
